Rows were chosen to be rich in hits. Some 3.8% of all compounds tested hit in one or more screens of this group.
XiGFP reactiv: activators of inactive X chromosome reactivation, primary screen, imaging, XiGFP fibroblasts, GFP high-content imaging, set 2 | hit rate 0.055% among 360,000 | activation, % at 7.58 µM | XiGFP mouse fibroblasts, % GFP-positive cells imaging, 3 d; cells co-treated with 5-aza-dC sensitizer; scaled so ellipticine positive control = 100%;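 active = mean normalized replicate activation at least 10% and every replicate at or above 10%; inconclusive = only one of the two criteria met; inactive = mean below 10% and not all replicates reach 10%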
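System: XiGFP fibroblasts, SV40-immortalized. Medium: DMEM plus 5-aza-dC sensitizer. Doses: single point. Timing: 3 d treatment, 15 min room-temperature fixation. Control set: ellipticine 6 µM.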
FGF22 binding: binders of human FGF22 protein, primary screen, FGF22 synaptogenesis inhibitor project, biophysical, thermal shift, single point; activity (Tm shift, normalised), % at 9.99 µM; hit rate 1.5% among 340,000; recombinant FGF22 thermal shift, SYPRO orange fluorescence; percent of sucrose octasulfate shift, DMSO zero; Fibroblast growth factor 22 (Homo sapiens), Q9HCT0;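 active = mean Tm shift, scaled 0 neutral to 100 positive control, at about 1.3% or above, every replicate too, limit read from the data; inconclusive = no clear call, values can overlap the other calls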
Target sequence (Q9HCT0 whole entry, looked up): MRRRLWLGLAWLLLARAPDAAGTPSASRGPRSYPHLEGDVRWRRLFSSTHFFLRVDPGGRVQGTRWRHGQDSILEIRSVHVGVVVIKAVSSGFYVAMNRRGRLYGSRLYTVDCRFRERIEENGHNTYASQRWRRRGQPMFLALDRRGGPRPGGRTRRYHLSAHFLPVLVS
DENV2 CPE: inhibitors of DENV2 cytopathic effect, primary screen, cell-based, plate reader, single concentration | DENV2-infected cells, cytopathic effect rescue | CPE inhibition, % at 9.99 µM | hit rate 1.7% among 350,000; in the data active = CPE inhibition above about 20%, passing the limit was not always enough; inconclusive = no clear call, values can overlap the other calls; tested in BHK-21 cells
ARNT-TACC3 inh: disruptors of ARNT/TACC3 protein interaction, primary screen, biochemical, AlphaScreen, single concentration; Transforming acidic coiled-coil-containing protein 3 (Homo sapiens), Q9Y6A5; AlphaScreen His-ARNT PAS-B/GST-TACC3 binding, luminescence; TACC3 fragment carries E629A point mutation; inhibition, % at 9.99 µM; hit rate 0.66% among 390,000;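 active = mean inhibition of replicates at least 50% and at least half of replicates each reaching 50%; inconclusive = half or more replicates reach 50% but mean below 50%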
SIRT5 block: SIRT5 desuccinylase inhibitors, primary screen, biochemical, fluorescence imaging, single point, set 5 | NAD-dependent protein deacylase sirtuin-5, mitochondrial (Homo sapiens), Q9NXA8 | Purified SirT5, succinyl-peptide AMC, trypsin-coupled fluorescence | inhibition, % at 15 µM | hit rate 1.1% among 330,000; in the data active = inhibition above about 15%; inconclusive = no clear call, values can overlap the other calls
Target sequence (Q9NXA8 whole entry, looked up): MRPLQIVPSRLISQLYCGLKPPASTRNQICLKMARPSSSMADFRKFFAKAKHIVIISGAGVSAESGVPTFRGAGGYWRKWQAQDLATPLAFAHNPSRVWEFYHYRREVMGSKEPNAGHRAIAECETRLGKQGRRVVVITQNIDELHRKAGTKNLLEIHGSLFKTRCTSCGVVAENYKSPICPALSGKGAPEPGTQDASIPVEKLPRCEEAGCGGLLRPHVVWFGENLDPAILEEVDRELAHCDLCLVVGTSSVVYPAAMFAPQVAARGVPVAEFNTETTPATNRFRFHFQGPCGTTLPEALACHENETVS
FN deposit inh: inhibitors of fibronectin matrix deposition, primary screen, AH1F cells, Alexa488-fibronectin fluorescence, plate reader | hit rate 0.086% among 350,000 | AID 743247, 2014 | AH1F fibroblasts, overnight | inhibition, % at 12.6 µM;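 active = mean inhibition across replicates of 30% or more, regardless of how many single replicates reach that level; inconclusive = mean under 30% yet at least half of replicates reach 30%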
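Assay system: AH1F fibroblast monolayer, labelled fibronectin deposition. Amount: 10000 cells per well. Also added: labelled fibronectin 24 nM. Compound: single-point pinned compound. Incubation: cell attachment 1 h, compound and FN exposure overnight. Detection: fluorescence after three HBSS washes, excitation 485 nm, emission 525 nm. Read-out: inhibition of fibronectin deposition signal.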
Hits are given with their value; 0 = inactive; ? = inconclusive; - = not tested or not shown; + = active, no number; ! = not active in a repeat.

SMILES | XiGFP reactiv | FGF22 binding | DENV2 CPE | ARNT-TACC3 inh | SIRT5 block | FN deposit inh
O=C1CCCN1c1nccs1 | 0 | 44 | 0 | 0 | 0 | 0
COc1ccc(NC(=O)Nc2cccc3c2O[C@@H](CN(C)Cc2ccccc2)[C@H](C)CN([C@H](C)CO)C3=O)cc1 | 0 | 0 | 0 | 0 | 0 | -
C[C@H](CO)N1C[C@H](C)[C@@H](CN(C)C(=O)CN(C)C)Oc2cc(Br)ccc2S1(=O)=O | 0 | 0 | 33.1 | 0 | 0 | 0
CN1[C@H](C(=O)NC2CCCCC2)[C@@H](CO)[C@@H]2Cn3c(ccc(-c4cccc(F)c4)c3=O)[C@@H]21 | 0 | - | 0 | 0 | 16 | -
Cc1ccc2nc(-c3ccc(NC(=O)Cc4cccs4)cc3)[nH]c2c1 | - | 1.8 | 0 | 0 | 0 | -
N#Cc1cccc(-c2ccc(C3[C@H]4CNC[C@@H]3N4C(=O)Nc3ccc(F)cc3)cc2)c1 (some centres not stated) | 0 | - | 23.0! | - | 0 | 0
C[C@H]1CN([C@@H](C)CO)S(=O)(=O)c2ccc(/C=C/c3ccccc3)cc2O[C@@H]1CN(C)Cc1ccccc1 | 0 | 0 | 0 | 0 | 22 | -
C[C@H]1CN([C@@H](C)CO)C(=O)CCCn2cc(nn2)CO[C@@H]1CN(C)S(=O)(=O)c1ccccc1 | 0 | 0 | 0 | 0 | 0 | 0
COC(=O)c1ccc(NC(=O)CSc2nncn2C)cc1 | - | - | - | 0 | - | -
CCCCNc1c(-c2ccc(Sc3ccc(OC)cc3)cc2)nc2cc(C)ccn12 | 0 | 0 | 82 | 0 | - | 0
O=C(c1ccccc1)N1C[C@@H]2[C@H](c3ccccc31)[C@H](CO)N2Cc1cc(F)ccc1F | 0 | 0 | 0 | 0 | 0 | -
CC1=Nc2ccccc2N=C(NC(=O)c2ccccc2)C1c1ccc(Cl)cc1 (configuration not stated) | 0 | 0 | 0 | 0 | 0 | 0
COc1ccc(-c2cnc3c(c2)C(=O)N([C@H](C)CO)C[C@@H](C)[C@H](CN(C)C(=O)CN(C)C)O3)cc1 | 0 | 0 | 0 | 0 | 0 | 0
C#CCOCCOCCOCCNc1nc(N2CCN(C(=O)CCCCCCCCCCNC(=O)[C@H](CO)n3cc(CCCSC)nn3)CC2)nc(N2CCN(C(=O)CCCCCCCCCCNC(=O)[C@H](CO)n3cc(CCCSC)nn3)CC2)n1 | 0 | 0 | 121 | 0 | 0 | 0
COc1ccc2c3c(n(C)c2c1)[C@@H](CO)N(C(=O)C1CCCCC1)CC31CCN(C(=O)c2ccncc2)CC1 | 0 | 0 | 42 | - | - | -
CC(OC(=O)c1ccc2c(=O)n3c(nc2c1)CCC3)C(=O)NC1CCCCC1C (configuration not stated) | 0 | 0 | 33.0 | 0 | 0 | 0
CC(Sc1ccccc1)C(=O)NCC(c1ccco1)N1CCCCC1 (configuration not stated) | 0 | 0 | 107.4 | 0 | 0 | 0
C[C@@H]1CN([C@H](C)CO)C(=O)c2cccc(NC(=O)Nc3ccc(C(F)(F)F)cc3)c2O[C@H]1CN(C)C(=O)Nc1cccc2ccccc12 | 0 | 0 | 0 | 0 | 27.2 | 0
Cc1noc(C)c1S(=O)(=O)Nc1ccc2c(c1)C(=O)N([C@H](C)CO)C[C@H](C)[C@H](CN(C)S(=O)(=O)c1cccs1)O2 | 0 | 0 | 0 | 0 | 0 | -
C/C(CC1CC(COCC(C)C)OC1=O)=N\NC(N)=S (configuration not stated) | 0 | 0 | 91 | 0 | 0 | 0
COc1ccc2c3c(n(C)c2c1)[C@@H](CO)NCC31CCN(Cc2cc(F)ccc2F)CC1 | 0 | - | 0 | - | 0 | 0
CCN(CC)C(=O)[C@H]1CC(CC(=O)NCCc2ccccn2)C(=O)N2CCc3c([nH]c4ccc(OC)cc34)[C@]12C (some centres not stated) | 0 | 0 | 0 | 0 | 0 | 0
CC(C)CNC(=O)c1coc(=O)c(Br)c1 | - | - | - | 0 | - | +
C[C@@H]1CCCCO[C@@H](CN(C)C(=O)CCC(F)(F)F)[C@@H](C)CN([C@@H](C)CO)C(=O)c2cc(NC(=O)c3ccccc3)ccc2O1 | 0 | 0 | 156.7 | 0 | 0 | 0
CCC1=C(OC(=O)N(CC)CC)N2C(=O)OC(=NCC(=O)OC)[C@]2(Cc2ccccc2)[C@H]2C1=CC[C@H]1C(=O)NC(=O)[C@H]12 | 0 | 0 | 23 | 0 | - | 0
SMILES | XiGFP reactiv | FGF22 binding | DENV2 CPE | ARNT-TACC3 inh | SIRT5 block | FN deposit inh
CC(=O)N(Cc1ccc(F)cc1)C1=C(NCCc2ccccc2)C(=O)c2ccccc2C1=O | - | - | - | 0 | - | 42
O=C(CCN1C(=O)C2C3C=CC(C3)C2C1=O)N1CCCCC1 (configuration not stated) | 0 | 43.2 | 0 | 0 | 0 | -
CC(=O)N1CC2(C1)[C@H](c1ccccc1)[C@@H](CO)N2C(=O)c1ccncc1 | 0 | 0 | 0 | - | 0 | -
COc1ccc(S(=O)(=O)N(C)C[C@@H]2Oc3ccc(N(C)C)cc3CC(=O)N([C@H](C)CO)C[C@@H]2C)cc1 | 0 | 0 | 22.8 | 0 | 0 | 0
C[C@@H]1CCCCO[C@H](CN(C)Cc2ccc(C(=O)O)cc2)[C@H](C)CN([C@H](C)CO)C(=O)c2cc(NS(=O)(=O)c3cccs3)ccc2O1 | 0 | 0 | 0 | 0 | 21 | -
O=C(C[C@@H]1CC[C@H]2[C@@H](COC[C@@H](O)CN2S(=O)(=O)c2ccc(Cl)cc2)O1)N[C@H]1CCN(Cc2ccccc2)C1 | 0 | 0 | 0 | 0 | 0 | 0
O=C(C[C@H]1CC[C@H](NC(=O)CN2CCOCC2)[C@H](CO)O1)NC1CCCCC1 | 0 | 0 | 0 | 0 | 0 | 0
COc1ccc(S(=O)(=O)Nc2ccc3c(c2)C(=O)N([C@@H](C)CO)C[C@H](C)[C@H](CN(C)S(=O)(=O)c2cccs2)OCCCC[C@H](C)O3)cc1 | 0 | 0 | 0 | 0 | 15.3 | 0
CC(C)(c1cc(Br)c(O)c(Br)c1)c1cc(Br)c(O)c(Br)c1 | - | 1.6 | 0 | - | - | -
O=C(Cc1ccccc1)N1C[C@@H]2[C@H](c3ccccc31)[C@H](CO)N2C(=O)C1CCCCC1 | 0 | 0 | 0 | 0 | 0 | -
Cc1cc(-c2nnc(SCC(=O)c3ccc(Cl)cc3)o2)no1 | 0 | 44 | 0 | 0 | 0 | 0
CN1C(=O)c2cc(NC(=O)Nc3ccccc3F)ccc2OC[C@H]2O[C@@H](CC(=O)NCCc3ccncc3)CC[C@@H]21 | 0 | - | 0 | 0 | - | 0
COc1cc(C(=O)NCCOc2ccccc2)cc(OC)c1OC | 0 | 0 | 0 | 0 | 0 | 0
CO[C@@H]1CN(C)C(=O)c2ccc(NS(=O)(=O)c3ccc(C)cc3)cc2OC[C@@H](C)N(Cc2ccccn2)C[C@H]1C | 0 | 0 | 0 | + | 0 | 0
COc1ccc(S(=O)(=O)N(C)C[C@H]2OCCCC[C@H](C)Oc3ccc(NC(=O)CCC(F)(F)F)cc3C(=O)N([C@@H](C)CO)C[C@H]2C)cc1 | 0 | 0 | 0 | 0 | 0 | -
CCC(=O)N1CCc2cc(Br)cc(S(=O)(=O)N3CCCC(C(=O)NC(C)(C)C)C3)c21 (configuration not stated) | 0 | 43 | 0 | 0 | 0 | 0
CCN1[C@@H]2c3ccc(-c4ccncc4)c(=O)n3C[C@@H]2[C@@H](CO)[C@@H]1C(=O)NCc1ccccc1 | 0 | 0 | 0 | 0 | 0 | -
C[C@@H]1CN([C@H](C)CO)C(=O)c2cccc(NC(=O)C3CCCCC3)c2O[C@@H]1CN(C)C | 0 | 0 | 0 | 0 | 0 | 0
CN1C(=O)c2cc(NC(=O)c3cccc(F)c3)ccc2OC[C@@H]2O[C@@H](CC(=O)Nc3ccccc3)CC[C@H]21 | 0 | 0 | 0 | 0 | 0 | 0
COc1ccc(S(=O)(=O)N2CC[C@H]3[C@H](CO)Nc4ccc(-c5ccc(C#N)cc5)cc4[C@H]32)cc1 | 0 | 0 | 0 | 0 | 0 | 0
